Results as given in ChEMBL document CHEMBL1158167, “Synthesis, binding properties and receptor docking of 4-halo-6-[2-(4-arylpiperazin-1-yl)ethyl]-1H-benzimidazoles, mixed ligands of D2 and 5-HT1A receptors” (Eur J Med Chem, 2008).

Key:
D(2) dopamine receptor = D(2) dopamine receptor (Bos taurus, UniProt P20288); assay: Displacement of [3H]Spiperone from dopamine D2 receptor in bovine caudate nuclei synaptosomal membrane by liquid scintillation spectrometry
How it was run: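 Membranes (0.7 mg/ml protein) incubated 20 min at 37 °C with 0.2 nM [3H]spiperone and 8–10 test compound concentrations (10^-5–10^-10 M). Ketanserin […] blocks 5-HT2 sites. Nonspecific binding defined with […] (+)-butaclamol. GF/C filtration, scintillation counting. Ki; 3–4 experiments in triplicate.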

[1] = Displacement of [3H]8-OH-DPAT from 5HT1A receptor in bovine hippocampi synaptosomal membrane by liquid scintillation spectrometry; format: tissue-based, Bos taurus, Hippocampus
D(1A) dopamine receptor = D(1A) dopamine receptor (Bos taurus, UniProt Q95136); assay: Displacement of [3H]SCH23390 from dopamine D1 receptor in bovine caudate nuclei synaptosomal membrane by liquid scintillation spectrometry
D(1A) dopamine receptor, sequence (Q95136 whole entry): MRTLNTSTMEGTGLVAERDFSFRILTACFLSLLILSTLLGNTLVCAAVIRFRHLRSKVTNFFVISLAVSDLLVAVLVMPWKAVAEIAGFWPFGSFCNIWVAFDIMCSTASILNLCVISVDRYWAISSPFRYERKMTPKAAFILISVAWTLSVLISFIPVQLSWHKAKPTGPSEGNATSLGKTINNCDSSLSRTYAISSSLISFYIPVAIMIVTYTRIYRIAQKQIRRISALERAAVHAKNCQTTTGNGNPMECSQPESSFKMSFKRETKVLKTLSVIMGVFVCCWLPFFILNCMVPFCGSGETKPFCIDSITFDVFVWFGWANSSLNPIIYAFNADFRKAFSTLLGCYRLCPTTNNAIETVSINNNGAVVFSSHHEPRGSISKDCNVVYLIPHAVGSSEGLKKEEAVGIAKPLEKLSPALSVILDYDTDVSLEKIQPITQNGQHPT

D(2) dopamine receptor, sequence (P20288 whole entry): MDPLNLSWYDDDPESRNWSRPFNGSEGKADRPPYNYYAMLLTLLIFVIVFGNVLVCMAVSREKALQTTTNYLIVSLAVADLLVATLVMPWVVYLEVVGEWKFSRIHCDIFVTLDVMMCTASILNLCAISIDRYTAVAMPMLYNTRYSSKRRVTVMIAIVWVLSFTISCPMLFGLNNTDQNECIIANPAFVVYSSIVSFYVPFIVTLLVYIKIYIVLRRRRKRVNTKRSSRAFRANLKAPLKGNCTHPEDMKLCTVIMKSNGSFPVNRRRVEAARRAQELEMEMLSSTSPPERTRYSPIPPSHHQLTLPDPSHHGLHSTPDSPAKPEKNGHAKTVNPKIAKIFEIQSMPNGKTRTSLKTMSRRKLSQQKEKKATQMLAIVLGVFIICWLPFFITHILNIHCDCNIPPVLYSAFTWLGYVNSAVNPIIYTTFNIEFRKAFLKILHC

Structure (SMILES) | Ki (D(2) dopamine receptor) [nM] | Ki [1] [nM] | Ki (D(1A) dopamine receptor) [nM]
COc1ccccc1N1CCN(CCc2cc(Br)c3nc[nH]c3c2)CC1 | 0.56 | 1.4 | > 1000
Clc1ccccc1N1CCN(CCc2cc(Cl)c3nc[nH]c3c2)CC1 | 19.1 | 45.6 | > 1000
Clc1cc(CCN2CCN(c3ccccc3)CC2)cc2[nH]cnc12 | 84.7 | 89.6 | > 1000
FC(F)(F)c1cccc(N2CCN(CCc3cc(Cl)c4nc[nH]c4c3)CC2)c1 | 200 | 20.7 | > 1000
Brc1cc(CCN2CCN(c3ccccc3)CC2)cc2[nH]cnc12 | 61.9 | 24.1 | > 1000
Brc1cc(CCN2CCN(c3ncccn3)CC2)cc2[nH]cnc12 | 26.7 | 129 | > 1000
FC(F)(F)c1cccc(N2CCN(CCc3cc(Br)c4nc[nH]c4c3)CC2)c1 | 5.77 | 0.14 | > 1000
Clc1ccccc1N1CCN(CCc2ccc3nc[nH]c3c2)CC1 | 59.7 | 243 | –
c1ccc(N2CCN(CCc3ccc4nc[nH]c4c3)CC2)cc1 | 138 | 197 | > 1000
COc1ccccc1N1CCN(CCc2ccc3nc[nH]c3c2)CC1 | 13.1 | 20.3 | –
Clc1ccccc1N1CCN(CCc2cc(Br)c3nc[nH]c3c2)CC1 | 84.7 | 89.6 | > 1000
COc1ccccc1N1CCN(CCc2cc(Cl)c3nc[nH]c3c2)CC1 | 5.49 | 5.2 | > 1000
Clc1cc(CCN2CCN(c3ncccn3)CC2)cc2[nH]cnc12 | 550 | 530 | > 1000
FC(F)(F)c1cccc(N2CCN(CCc3ccc4nc[nH]c4c3)CC2)c1 | 273 | 33 | > 1000
c1cnc(N2CCN(CCc3ccc4nc[nH]c4c3)CC2)nc1 | > 1000 | > 1000 | –
